Broadly, the IC50 is the midpoint of a concentration-inhibition curve.

This passage reports IC50 results from ChEMBL document CHEMBL1147441, “A new series of potent oxindole inhibitors of CDK2” (Bioorg Med Chem Lett, 2004).

In assay [1] the target is Cyclin-dependent kinase 2/cyclin E (Homo sapiens, UniProt P24941). Briefly: In vitro inhibition of recombinant Cyclin Dependent Kinase-2/Cyclin E. In kind it is protein-complex assay.
Assay [2] has as its system MDA-MB-435. Briefly: In vitro inhibition of MDA MB 435 (human breast cancer) cell proliferation. It is filed as functional, cell-based. Put shortly:
(§1)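 MTT-based proliferation assay run on tumour cells. IC50 values were taken from a single experiment.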

The subject of assay [3] is SW480. Briefly: In vitro inhibition of SW480 (human colon cancer) cell proliferation. It is filed as functional, cell-based. Put shortly:
as §1

Molecules are shown by their SMILES.

In the case of `COc1cc[nH]c1/C=C1\C(=O)Nc2ccc(F)c(C#C[C@@H](C)O)c21`, the IC50 came to 21 nM in assay [1], 110 nM in assay [2] and 130 nM in assay [3].
In the case of `COc1cc[nH]c1/C=C1\C(=O)Nc2ccc(F)c(C#C[C@@H]3C[C@@H](O)CN3)c21`, the IC50 in assay [1] is 4 nM; in assay [2], 63 nM; in assay [3], 44 nM.
As for `CN[C@@H](C#Cc1c(F)ccc2c1/C(=C/c1[nH]ccc1OC)C(=O)N2)CO`, the values for the IC50 in assay [1], in assay [2] and in assay [3] were 4 nM, 300 nM and 80 nM, respectively.
Regarding `COc1cc[nH]c1/C=C1\C(=O)Nc2ccc(F)c(C#C[C@@H](NS(C)(=O)=O)[C@@H](C)O)c21`, the concentration for half-maximal inhibition (IC50) in assay [1] worked out at 45 nM; in assay [2], 2620 nM; in assay [3], 1180 nM.
Take `CN[C@H](C#Cc1c(F)ccc2c1/C(=C/c1[nH]ccc1OC)C(=O)N2)[C@@H](C)O`: the IC50 in assay [1] worked out at 7 nM; in assay [2], 358 nM; in assay [3], 140 nM.
For `COc1cc[nH]c1/C=C1\C(=O)Nc2ccc(F)c(C#C[C@@H](N)CO)c21`, in that order: 5 nM, 300 nM and 205 nM.
In the case of `COc1cc[nH]c1/C=C1\C(=O)Nc2ccc(F)c(I)c21`, the 50% inhibitory concentration (IC50) in assay [1] was 1000 nM; in assay [2], greater than 30000 nM.
Regarding `COc1cc[nH]c1/C=C1\C(=O)Nc2ccc(F)c(C#CC(O)CN)c21` (stereo not given), the IC50 in assay [1] is 4 nM; in assay [2], 130 nM; in assay [3], 110 nM.
As to `CCN[C@H](C#Cc1c(F)ccc2c1/C(=C/c1[nH]ccc1OC)C(=O)N2)CO`, the IC50 in assay [1] worked out at 21 nM; in assay [2], 1160 nM; in assay [3], 566 nM.
As for `CCN[C@H](C#Cc1c(F)ccc2c1/C(=C/c1[nH]ccc1OC)C(=O)N2)[C@@H](C)O`, the IC50 in assay [1] stood at 18 nM; in assay [2], 1070 nM; in assay [3], 549 nM.
Take `COc1cc[nH]c1/C=C1\C(=O)Nc2ccc(F)c(C#C[C@@H]3C[C@H](O)CN3)c21`: the IC50 in assay [1] is 5 nM; in assay [2], 110 nM; in assay [3] it was 90 nM.
As to `COc1cc[nH]c1/C=C1\C(=O)Nc2ccc(F)c(C#C[C@@H](O)[C@@H](N)[C@@H](C)O)c21`, the IC50 in assay [2] was found to be 400 nM; in assay [3], 140 nM.
Consider `COc1cc[nH]c1/C=C1\C(=O)Nc2ccc(F)c(C#C[C@H](C)O)c21`, for which the IC50 in assay [1] was determined as 26 nM; in assay [2], 190 nM; in assay [3] it was 400 nM.
Consider `CNCC#Cc1c(F)ccc2c1/C(=C/c1[nH]ccc1OC)C(=O)N2`, for which the results for the IC50 in assay [1], in assay [2] and in assay [3] were 4 nM, 490 nM and 150 nM, respectively.
Take `COc1cc[nH]c1/C=C1\C(=O)Nc2ccc(F)c(C#C[C@@H]3CCCN3)c21`: the IC50 in assay [1] came to 2 nM; in assay [2], 31 nM; in assay [3], 40 nM.
Consider `COc1cc[nH]c1/C=C1\C(=O)Nc2ccc(F)c(C#C[C@@H](N)[C@@H](C)O)c21`, for which the IC50 in assay [1] was 9 nM; in assay [2] it was 300 nM; in assay [3], 210 nM.
With `COc1cc[nH]c1/C=C1\C(=O)Nc2ccc(F)c(C#C[C@H](CO)NCCO)c21`, the IC50 amounted to 95 nM in assay [1], 1270 nM in assay [2] and 967 nM in assay [3].
On to `COc1cc[nH]c1/C=C1/C(=O)Nc2ccc(F)cc21`, for which the concentration for half-maximal inhibition (IC50) is 847 nM in assay [1] and greater than 30000 nM in assay [2].
As to `COc1cc[nH]c1/C=C1\C(=O)Nc2ccc(F)c(C#CC3(O)CCOCC3)c21`, the IC50 in assay [1] is 4 nM; in assay [2], 600 nM; in assay [3], 290 nM.
Regarding `CN[C@H](C#Cc1c(F)ccc2c1/C(=C/c1[nH]ccc1OC)C(=O)N2)CO`, the IC50 in assay [1] came to 8 nM; in assay [2], 349 nM; in assay [3], 100 nM.
With `COc1cc[nH]c1/C=C1\C(=O)Nc2ccc(F)c(C#C[C@H](N)CO)c21`, the values for the IC50 in assay [1], in assay [2] and in assay [3] were 3 nM, 320 nM and 270 nM, respectively.
